# Test results taken from ChEMBL document CHEMBL5360632, “Quinazolinone Compounds Have Potent Antiviral Activity against Zika and Dengue Virus” (J Med Chem, 2023).
# Experiments:
# [1] = test system: Zika virus; test: Antiviral activity against ZIKV FLR infected in Vero cells assessed as inhibition of viral replication by measuring reduction in cytopathic effect at 10 uM preincubated with compounds for 2 hrs followed by replacement with fresh media containing compounds and measured after 48 hrs by MTT assay relative to control; assay type: functional; conditions: time 50 hrs
# In short: (§1)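 Monolayers of 2 × 10^4 cells/well in DMEM with 2% FBS. Infected at 0.1 MOI together with compound for 2h. Wells washed with PBS, then fresh medium with compound added in duplicate and incubated 48h at 37 °C. Supernatant titred by end-point dilution: half-log dilutions on Vero monolayers in quadruplicate for 5–7 days, CPE by microscope then MTT. TCID50 compared with untreated; EC50 from dose-response fit of ≥2 independent experiments.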
# [2] = test system: Zika virus; test: Antiviral activity against ZIKV FLR infected in Vero cells assessed as inhibition of viral replication by measuring reduction in cytopathic effect at 1 uM preincubated with compounds for 2 hrs followed by replacement with fresh media containing compounds and measured after 48 hrs by MTT assay relative to control; assay type: functional; conditions: time 50 hrs; in short: as §1
# [3] = test system: Zika virus; test: Antiviral activity against ZIKV FLR infected in Vero cells assessed as inhibition of viral replication by measuring log reduction in cytopathic effect at 10 uM preincubated with compounds for 2 hrs followed by replacement with fresh media containing compounds and measured after 48 hrs by MTT assay; assay type: functional; conditions: time 50 hrs; in short: as §1
# [4] = test system: Vero; test: Cytotoxicity against African green monkey Vero cells at 10 uM; assay type: toxicity, cell-based; conditions: chlorocebus sabaeus
# In short: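 Vero monolayers in 96-well plates, treated with compound at 10 μM in duplicate for 72 h during the phenotypic anti-ZIKV screen (0.1 MOI ZIKV FLR strain). An MTT assay optionally quantified viable cells.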
# [5] = test system: Zika virus; test: Antiviral activity against ZIKV FLR infected in Vero cells assessed as inhibition of viral replication by measuring reduction in cytopathic effect preincubated with compounds for 2 hrs followed by replacement with fresh media containing compounds and measured after 48 hrs by MTT assay; assay type: functional, organism-based; in short: as §1
# [6] = test system: Zika virus; test: Antiviral activity against ZIKV FLR infected in Vero cells assessed as reduction in number of viral RNA copies by qRT-PCR analysis; assay type: functional, organism-based; conditions: dose 0.3-10 µM
# In short: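 Viral RNA measured in cell supernatant after compound treatment. Copies/mL calculated from a standard curve.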
# [7] = test system: Zika virus; test: Antiviral activity against ZIKV FLR infected in human U87 cells assessed as inhibition of viral replication pretreated with compounds for 2 hrs followed by replacement with fresh medium containing compound and measured after 48 hrs by MTT assay; assay type: functional, organism-based; conditions: U-87 MG; in short: as §1
# [8] = test system: Zika virus; test: Antiviral activity against ZIKV FLR infected in mosquito C6/36 cells assessed as inhibition of viral replication pretreated with compounds for 2 hrs followed by replacement with fresh medium containing compound and measured after 48 hrs bt MTT assay; assay type: functional, organism-based; in short: as §1
# [9] = test system: U-87 MG; test: Cytotoxicity against human U87 cells assessed as reduction in cell viability; assay type: toxicity, cell-based; conditions: u-87mg atcc
# [10] = test system: dengue virus type 2; test: Antiviral activity against Dengue virus serotype 2 K0049 infected in Vero cells assessed as inhibition of viral replication pretreated for 2 hrs followed by replacement with fresh medium containing compound and measured after 48 hrs by MTT assay; assay type: functional, organism-based; in short: as §1
# [11] = test system: Zika virus; test: Antiviral activity against ZIKV FLR infected in Vero cells assessed as inhibition of viral replication by measuring log reduction in cytopathic effect at 1 uM preincubated with compounds for 2 hrs followed by replacement with fresh media containing compounds and measured after 48 hrs by MTT assay; assay type: functional; conditions: time 50 hrs; in short: as §1
Structure (SMILES),inhibition at 10 µM [1],other results
COc1cccc(/C=C/c2nc3ccc(N4CCC(N5CCOCC5)CC4)cc3c(=O)n2-c2cccc(C)c2)n1,99.9%,inhibition at 1 µM [2]: 0%
CCN(CC)CCCC(C)Nc1ccnc2cc(Cl)ccc12 (configuration not stated) [CHLOROQUINE],90%,
COc1ccc2nc(/C=C/c3cccc(OC)n3)n(-c3cccc(C(C)(C)C)c3)c(=O)c2c1,0%,
COc1cccc(/C=C/c2nc3ccc(-c4ccc(N(C)C)cc4)cc3c(=O)n2-c2cccc(C(C)(C)C)c2)n1,96.8%,
COc1cccc(-n2c(/C=C/c3cccnc3)nc3ccccc3c2=O)c1,68.4%,log(activity) [3]: 0.5
COc1cccc(/C=C/c2nc3ccccc3c(=O)n2-c2cccc(C(C)(C)C)c2)n1,0%,
COc1cccc(/C=C/c2nc3ccc(C4=CCOCC4)cc3c(=O)n2-c2cccc(C(C)(C)C)c2)n1,96.8%,
COc1cccc(/C=C/c2nc3ccc(N4CCCC4)cc3c(=O)n2-c2cccc(C(C)(C)C)c2)n1,68.4%,
COc1cccc(/C=C/c2nc3ccc(OC)cc3c(=O)n2-c2cccc(C(C)(C)C)c2)c1,0%,
COc1ncccc1/C=C/c1nc2ccccc2c(=O)n1-c1cccc(C(C)(C)C)c1,68.4%,log(activity) [3]: 0.5
COc1cccc(/C=C/c2nc3ccc(N4CCN(C(=O)OC(C)(C)C)CC4)cc3c(=O)n2-c2cccc(C(C)(C)C)c2)c1,99%,
COc1cccc(/C=C/c2nc3ccc(N4CCN(C)CC4)cc3c(=O)n2-c2cccc(C(C)(C)C)c2)n1,,Activity [4]: Toxic
COc1cccc(/C=C/c2nc3ccc(-c4ccc(N5CCCC5)cc4)cc3c(=O)n2-c2cccc(C(C)(C)C)c2)n1,96.8%,
COc1cccc(/C=C/c2nc3ccc(N4CCN(C(=O)OC(C)(C)C)CC4)cc3c(=O)n2-c2cccc(C(C)(C)C)c2)n1,99%,
CC(C)(C)c1cccc(-n2c(/C=C/c3ccc(C(F)(F)F)cc3)nc3ccccc3c2=O)c1,90%,
COc1ccccc1/C=C/c1nc2ccccc2c(=O)n1-c1cccc(C(C)(C)C)c1,0%,
CC(C)(C)c1cccc(-n2c(/C=C/c3ccncc3)nc3ccc(N4CCCCC4)cc3c2=O)c1,68.4%,
COc1cccc(/C=C/c2nc3ccc(N4CCC(N5CCOCC5)CC4)cc3c(=O)n2-c2cccc(C(C)(C)C)c2)n1,99.9%,inhibition at 1 µM [2]: 90%
COc1cccc(/C=C/c2nc3ccc(N4CCNCC4)cc3c(=O)n2-c2cccc(C(C)(C)C)c2)n1,,Activity [4]: Toxic
CC(C)(C)c1cccc(-n2c(/C=C/c3ccc4ccccc4c3)nc3ccccc3c2=O)c1,68.4%,
NCc1ccc(-c2ncc(OCC3CCNCC3)nc2-c2ccc(-c3ccoc3)cc2)cc1,,inhibition at 1 µM [2]: 68%
CC(C)(C)c1cccc(-n2c(/C=C/c3ccc4ccccc4c3)nc3ccc(N4CCCCC4)cc3c2=O)c1,99.7%,
CC(C)(C)c1cccc(-n2c(/C=C/c3cccnc3)nc3ccccc3c2=O)c1,0%,
COc1cccc(/C=C/c2nc3ccc(N4CCC(N5CCOCC5)CC4)cc3c(=O)n2-c2cccc(C(F)(F)F)c2)n1,68.4%,
CC(C)(C)c1ccc(-n2c(/C=C/c3cncc(Br)c3)nc3ccccc3c2=O)cc1,0%,
CC(C)(C)c1cccc(-n2c(/C=C/c3cncnc3)nc3ccccc3c2=O)c1,68.4%,
Cc1cccc(-n2c(/C=C/c3cccnc3)nc3ccccc3c2=O)c1,0%,

Structure (SMILES),inhibition at 10 µM [1],other results
COc1cccc(/C=C/c2nc3ccc(N4CCCCC4)cc3c(=O)n2-c2cccc(C(C)(C)C)c2)n1,99.9%,inhibition at 1 µM [2]: 90%; EC50 [5]: 900 nM; Activity [6]: Dose-Dependent Effect; EC50 [7]: 820 nM; EC50 [8]: 750 nM; CC50 [9]: > 20000 nM; EC50 [10]: 160 nM
COc1cccc(/C=C/c2nc3ccc(N4CCOCC4)cc3c(=O)n2-c2cccc(C)c2)n1,90%,
COc1cccc(/C=C/c2nc3ccc(-c4ccc(F)cc4)cc3c(=O)n2-c2cccc(C(C)(C)C)c2)n1,99%,
Cc1ccccc1-n1c(/C=C/c2cccnc2)nc2ccccc2c1=O,0%,
O=c1c2ccccc2nc(/C=C/c2cccnc2)n1-c1ccccc1,0%,
CCN(CC)c1ccc2nc(/C=C/c3cccc(OC)n3)n(-c3cccc(C(C)(C)C)c3)c(=O)c2c1,99.9%,inhibition at 1 µM [2]: 68.4%; log(activity) [11]: 0.5; log(activity) [3]: 3
CC(C)(C)c1ccc(-n2c(/C=C/c3cccnc3)nc3ccccc3c2=O)cc1,0%,
COc1cccc(/C=C/c2nc3ccc(N4CCOCC4)cc3c(=O)n2-c2cccc(C(F)(F)F)c2)n1,0%,
COc1cccc(/C=C/c2nc3ccc(Cl)cc3c(=O)n2-c2cccc(C(C)(C)C)c2)n1,0%,
COc1cccc(/C=C/c2nc3ccc(N4CCCCC4)cc3c(=O)n2-c2cccc(C(C)(C)C)c2)c1,99.9%,inhibition at 1 µM [2]: 68.4%
CC(C)(C)c1cccc(-n2c(/C=C/c3ccccc3)nc3ccccc3c2=O)c1,0%,
COc1cccc(/C=C/c2nc3ccc(N4CCCCC4)cc3c(=O)n2-c2cccc(C(F)(F)F)c2)n1,99%,
CC(C)(C)c1cccc(-n2c(/C=C/c3ccc(C(F)(F)F)nc3)nc3ccccc3c2=O)c1,90%,log(activity) [3]: 0.5
CC(C)(C)c1ccc(-n2c(/C=C/c3cncnc3)nc3ccccc3c2=O)cc1,0%,
CC(C)(C)c1cccc(-n2c(/C=C/c3ccc(C(F)(F)F)nc3)nc3ccc(N4CCCCC4)cc3c2=O)c1,90%,
COc1cccc(/C=C/c2nc3ccccc3c(=O)n2-c2cccc(C(C)(C)C)c2)c1,0%,
COc1cccc(CCc2nc3ccc(N4CCCCC4)cc3c(=O)n2-c2cccc(C(C)(C)C)c2)n1,0%,
COc1cccc(/C=C/c2nc3ccc(N4CCCCC4)cc3c(=O)n2-c2cccc(C)c2)n1,99.9%,inhibition at 1 µM [2]: 0%
COc1cccc(-n2c(/C=C/c3cccc(OC)n3)nc3ccc(N4CCCCC4)cc3c2=O)c1,99.9%,inhibition at 1 µM [2]: 90%; EC50 [5]: 210 nM; EC50 [7]: 690 nM; EC50 [8]: 770 nM; CC50 [9]: > 20000 nM; EC50 [10]: 560 nM
CC(C)(C)c1cccc(-n2c(/C=C/c3ccncc3)nc3ccccc3c2=O)c1,68.4%,
COc1cccc(-n2c(/C=C/c3cccc(OC)n3)nc3ccc(N4CCC(N5CCOCC5)CC4)cc3c2=O)c1,99.9%,inhibition at 1 µM [2]: 68.4%
COc1cccc(-n2c(/C=C/c3cccc(OC)n3)nc3ccc(N4CCOCC4)cc3c2=O)c1,99%,
COc1cccc(CCc2nc3ccc(N4CCOCC4)cc3c(=O)n2-c2cccc(C(C)(C)C)c2)n1,0%,
COc1cccc(/C=C/c2nc3ccc(-c4ccncc4)cc3c(=O)n2-c2cccc(C(C)(C)C)c2)n1,0%,
COc1cc(/C=C/c2nc3ccc(N4CCN(C)CC4)cc3c(=O)n2-c2cccc(C(C)(C)C)c2)cc(OC)c1,,Activity [4]: Toxic
COc1cccc(-c2ccc3nc(/C=C/c4cccc(OC)n4)n(-c4cccc(C(C)(C)C)c4)c(=O)c3c2)c1,0%,
